Laboratory results: ChEMBL document CHEMBL3784946, “Antiviral Merosesquiterpenoids Produced by the Antarctic Fungus Aspergillus ochraceopetaliformis SCSIO 05702” (J Nat Prod, 2016)
In brackets after ≈: the same amount, converted by molar mass. Activity calls are given as the source filed them. No cut-off for these calls is given here.

What was measured:
Staphylococcus aureus [1] = assay: Antibacterial activity against Staphylococcus aureus after 24 hrs by agar dilution method; assay type: functional
A549 = assay: Cytotoxicity against human A549 cells assessed as reduction in cell viability after 72 hrs by CCK8 assay; assay type: functional, cell-based
Procedure, shortened: (§1)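 Cells grown in RPMI or DMEM with 10% FBS and 1% penicillin/streptomycin at 37 °C under 5% CO2. Seeded at 400–800 cells/well and exposed to graded compound concentrations or solvent control for 72 h. Viability read by CCK-8 absorbance at 450 nm, and IC50 derived from dose–response curves.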

U-937 = assay: (§2) Cytotoxicity against human U937 cells assessed as reduction in cell viability after 72 hrs by CCK8 assay; assay type: functional, cell-based; procedure, shortened: as §1
HeLa = assay: Cytotoxicity against human HeLa cells assessed as reduction in cell viability after 72 hrs by CCK8 assay; assay type: functional, cell-based; procedure, shortened: as §1
HL-60 = assay: Cytotoxicity against human HL60 cells assessed as reduction in cell viability after 72 hrs by CCK8 assay; assay type: functional, cell-based; procedure, shortened: as §1
HT-29 = assay: Cytotoxicity against human HT-29 cells assessed as reduction in cell viability after 72 hrs by CCK8 assay; assay type: functional, cell-based; procedure, shortened: as §1
Staphylococcus aureus [2] = assay: Antibacterial activity against Staphylococcus aureus assessed as growth inhibition at 0.01 to 100 ug/ml after 24 hrs by agar dilution method; assay type: functional, organism-based
Procedure, shortened: (§3)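 Bacteria grown on LB agar plates at 37 °C. Samples were dissolved in DMSO and serially diluted 2-fold from 100 to 0.01 μg/mL. 5 μL of each dilution was loaded onto a 5 mm paper disk placed on the plate. After 24 h, inhibition zone diameters (mm) were recorded. MIC was the lowest concentration with no visible growth. Ciprofloxacin lactate served as positive control.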

Escherichia coli = assay: Antibacterial activity against Escherichia coli assessed as growth inhibition at 0.01 to 100 ug/ml after 24 hrs by agar dilution method; assay type: functional, organism-based; procedure, shortened: as §3
[3] = test system: Mycobacterium tuberculosis; assay: Antitubercular activity against Mycobacterium tuberculosis H37Ra assessed as growth inhibition at 100 ug/ml after 7 days by Alamar blue assay; assay type: functional, organism-based
Procedure, shortened: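 M. tuberculosis H37Ra exposed 7 days to material at 100 μg/mL (from 10 mg/mL DMSO stock; 1% v/v DMSO). Growth measured by Alamar Blue fluorescence, with inhibition expressed relative to bacteria-only controls.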

Influenza A virus = assay: Antiviral activity against Influenza A virus H1N1 infected in MDCK cells assessed as inhibition of virus-induced cytopathic effect after 48 hrs by crystal violet staining-based microplate reader analysis; assay type: functional, organism-based
Procedure, shortened: (§4)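 Confluent MDCK monolayers infected with influenza virus for 1 h at 37 °C. Virus was removed, and cells were kept in RPMI 1640 with 4 μg/mL trypsin plus graded compound concentrations for 48 h at 37 °C. Cells were then fixed in 4% formaldehyde and stained with 0.1% crystal violet, with absorbance read at 570 nm. IC50 is the concentration giving 50% […] at 48 h. Values are means of three independent experiments.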

Influenza A virus H3N2 = assay: Antiviral activity against Influenza A virus H3N2 infected in MDCK cells assessed as inhibition of virus-induced cytopathic effect after 48 hrs by crystal violet staining-based microplate reader analysis; assay type: functional, organism-based; procedure, shortened: as §4
[4] = Cytotoxicity against MDCK cells after 48 hrs by crystal violet staining-based microplate reader analysis; assay type: cell-based, Canis lupus familiaris; conditions: dog
Procedure, shortened: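 CC50 taken from the CPE-inhibition assay format on MDCK cells, with crystal violet read-out. Values are means ± SD of three independent experiments.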

[5] = Selectivity index, ratio of CC50 for MDCK cells to IC50 for Influenza A virus H3N2 infected in MDCK cells; assay type: functional
Procedure, shortened: (§5)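 SI calculated as CC50 divided by IC50, both from the CPE-inhibition assay on MDCK cells. The underlying values are means of three independent experiments.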

[6] = Selectivity index, ratio of CC50 for MDCK cells to IC50 for Influenza A virus H1N1 infected in MDCK cells; assay type: functional; procedure, shortened: as §5
[7] = as §2; assay type: functional, cell-based; conditions: U-937, 72 h; procedure, shortened: as §1
[8] = test system: Mycobacterium tuberculosis; assay: Antitubercular activity against Mycobacterium tuberculosis H37Ra after 7 days by Alamar blue assay; assay type: functional; conditions: 168 h
Procedure, shortened: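 M. tuberculosis H37Ra exposed 7 days to 2-fold dilution series from 100 μg/mL downward (10 mg/mL DMSO stock; 1% v/v DMSO at top). Growth measured by Alamar Blue fluorescence.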

Compound	MIC (Staphylococcus aureus [1]) [µg/mL]	Activity (A549)	Activity (U-937)	Activity (HeLa)	Activity (HL-60)	Activity (HT-29)	growth inhibition (GI) (Staphylococcus aureus [2])	growth inhibition (GI) (Escherichia coli)	growth inhibition (GI) [3]	IC50 (Influenza A virus) [nM]	IC50 (Influenza A virus H3N2) [nM]	CC50 at 48 h [4] [nM]	Ratio CC50/IC50 [5]	Ratio CC50/IC50 [6]	IC50 [7] [nM]	IC50 (HT-29; HT-29, 72 h) [nM]	MIC90 [8] [µM]
CC(O)C(=O)O.O=C(O)c1cn(C2CC2)c2cc(N3CCNCC3)c(F)cc2c1=O [CIPROFLOXACIN LACTATE]	1.25																
CC[C@H]1O[C@@H]2O[C@@H]3[C@H](O)[C@@H](/C=C/C=C/c4oc(=O)cc(OC)c4C)O[C@@H]3[C@]2(C)[C@@]1(C)O		inactive	inactive	inactive	inactive	inactive	inactive	inactive	inactive								
CCOC(=O)C1=C[C@@H](OC(CC)CC)[C@H](NC(C)=O)[C@@H](N)C1 [OSELTAMIVIR]										16.9	18.5						
Cc1oc(=O)c2c(c1C)O[C@]1(C)[C@H](O)C[C@@]3(O)C(C)(C)C(=O)CC[C@]3(C)[C@H]1C2		inactive	inactive	inactive	inactive	inactive	inactive	inactive	inactive								
CO[C@H]1c2c(c(C)c(C)oc2=O)O[C@@]2(C)[C@H]1[C@@H](C)[C@]1(O)CC(=O)C(C)(C)C(=O)[C@@]1(O)[C@H]2O		inactive	inactive	inactive	inactive	inactive	inactive	inactive	inactive	> 20000	12200	20900	1.71				
Cc1oc(=O)c2c(c1C)O[C@@]1(C)[C@H](C2)[C@@H](C)[C@]2(O)CC(=O)C(C)(C)C(=O)[C@@]2(O)[C@H]1O		inactive	inactive	inactive	inactive	inactive	inactive	inactive	inactive								
CC[C@H]1O[C@@H]2O[C@H](/C=C/C=C\C=C\c3oc(=O)cc(OC)c3C)[C@H](O)[C@]2(C)[C@@]1(C)O		inactive	inactive	inactive	inactive	inactive	inactive	inactive	inactive	230	660	540	0.81	2.35			
Cc1oc(=O)c2c(c1C)O[C@@]1(C)[C@@H]([C@@H](C)[C@]3(O)CC(=O)C(C)(C)C(=O)[C@@]3(O)[C@H]1O)[C@H]2O		inactive	inactive	inactive	inactive	inactive	inactive	inactive	inactive								
CC(=O)O[C@H]1C(=O)[C@@]2(C)[C@H]([C@H](OC(=O)c3ccccc3)[C@]3(O)C[C@H](OC(=O)[C@H](O)[C@@H](NC(=O)c4ccccc4)c4ccccc4)C(C)=C1C3(C)C)[C@]1(OC(C)=O)CO[C@@H]1C[C@@H]2O [PACLITAXEL]															1.66	3.04	
NNC(=O)c1ccncc1 [ISONIAZID]																	2.04 (≈ 0.28 µg/mL)
Cc1oc(=O)c2c(c1C)O[C@@]1(C)C(=C2)[C@@H](C)[C@]2(O)CC(=O)C(C)(C)C(=O)[C@@]2(O)[C@H]1O		inactive	inactive	inactive	inactive	inactive	inactive	inactive	inactive								
CC[C@H]1O[C@@H]2O[C@H](/C=C/C=C/C=C/c3oc(=O)cc(OC)c3C)[C@H](O)[C@]2(C)[C@@]1(C)O		inactive	inactive	inactive	inactive	inactive	inactive	inactive	inactive	540	840	240	0.29	0.44			
